# Data reported in publication PMC2289302 (The Journal of Cell Biology, 1992).
# What was measured:
# A375 melanoma cells = assay type: cell-based, human; conditions: 5 ug/ml peptide, no activation, Figs. 2 and 3
# Outline: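 Surfaces coated at 5 ug/ml with plasma fibronectin or with synthetic peptides, each carrying an NH2-terminal cysteine on a gly-gly-gly tail and conjugated to SMCC-derivatized RSA. Human melanoma A375 cells were left to adhere for 1 h. Nonadherent cells were washed off. Adherent monolayers were photographed under phase contrast on an inverted microscope to judge adhesion and spreading.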
# [1] = biological target: LDV peptide-RSA conjugate (human); assay: cell adhesion assay
# alpha 4 beta 1 integrin = alpha 4 beta 1 integrin (human (endogenous in Jurkat, Ramos, …, UniProt P13612;P05556)); assay: cell adhesion assay
Molecule,IC50 (alpha 4 beta 1 integrin),further results
rsa-EILDVPST,,"adhesion of A375 melanoma cells to coated surface, in words (A375 melanoma cells): able to support the adhesion"
alpha 4 beta 1 integrin (from UniProt P13612;P05556) (receptor),,molar concentration of peptide conjugate required for 50% adhesion [1]: > 2000
DELPQLVTLPHPN [A13 peptide],> 1000 µM,
GPEILDVPST [GPEILDVPST peptide],450 µM,
EILDV [EILDV peptide],660 µM,
LHGPEILDVPST [B12 peptide],400 µM,
